Holding throughout (format): cell-based
For data set [1], the target named is T1, Fibroblast growth factor 14/SCN8A (Homo sapiens) (UniProt Q9UQD0+Q92915). As to the kind of experiment: Inhibition of Cluc-FGF14 (unknown origin)/CD4-Nav1.6-Nluc (unknown origin) protein-protein interaction using FGF14/NAV1.6 using HEK293 cells expressing FGF14/Nav1.6 by split luciferase complementation assay. The essentials:
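Split-luciferase complementation in HEK293 cells expressing Cluc-FGF14 and CD4-Nav1.6-Nluc. Five-point dose response at 1, 10, 25, 50 and 100 μM.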

The target of data set [2] is Luciferin 4-monooxygenase (Photinus pyralis) (UniProt P08659). As to the kind of experiment: Effect on firefly luciferase activity expressed in HEK293 cells at 50 uM by luminescence assay. The method in brief: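 HEK293 cells transiently transfected with full-length Photinus (firefly) luciferase. Compounds dissolved in DMSO and diluted in medium to 50 μM final in 0.5% DMSO. Luminescence expressed as % of maximal, relative to 0.5% DMSO vehicle.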
Chain of Luciferin 4-monooxygenase (Photinus pyralis) (P08659 whole entry): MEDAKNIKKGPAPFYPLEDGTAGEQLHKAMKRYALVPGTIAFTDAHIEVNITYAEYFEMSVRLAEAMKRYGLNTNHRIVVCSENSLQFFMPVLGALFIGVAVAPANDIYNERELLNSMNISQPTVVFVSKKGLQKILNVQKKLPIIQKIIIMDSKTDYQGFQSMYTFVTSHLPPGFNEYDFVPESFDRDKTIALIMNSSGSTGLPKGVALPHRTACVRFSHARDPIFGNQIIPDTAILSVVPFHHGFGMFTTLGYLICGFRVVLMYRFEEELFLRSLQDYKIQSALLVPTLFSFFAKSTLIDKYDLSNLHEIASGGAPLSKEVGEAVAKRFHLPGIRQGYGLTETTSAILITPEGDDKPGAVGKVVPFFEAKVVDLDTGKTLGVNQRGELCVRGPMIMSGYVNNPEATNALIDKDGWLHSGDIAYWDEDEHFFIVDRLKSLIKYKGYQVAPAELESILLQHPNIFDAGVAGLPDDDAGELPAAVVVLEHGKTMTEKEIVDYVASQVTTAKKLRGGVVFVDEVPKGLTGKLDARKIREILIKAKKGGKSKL

The target in data set [3] is Sodium channel protein type 8 subunit alpha (Homo sapiens) (UniProt Q9UQD0). Briefly: Inhibition of Nav1.6 (unknown origin) expressed in HEK293 cells assessed as V1/2 of steady-state of inactivation at 10 uM after 1 hr at -70 mV holding potential by whole cell patch clamp method (reference value: […]).
Chain of Sodium channel protein type 8 subunit alpha (Homo sapiens) (Q9UQD0 whole entry, looked up): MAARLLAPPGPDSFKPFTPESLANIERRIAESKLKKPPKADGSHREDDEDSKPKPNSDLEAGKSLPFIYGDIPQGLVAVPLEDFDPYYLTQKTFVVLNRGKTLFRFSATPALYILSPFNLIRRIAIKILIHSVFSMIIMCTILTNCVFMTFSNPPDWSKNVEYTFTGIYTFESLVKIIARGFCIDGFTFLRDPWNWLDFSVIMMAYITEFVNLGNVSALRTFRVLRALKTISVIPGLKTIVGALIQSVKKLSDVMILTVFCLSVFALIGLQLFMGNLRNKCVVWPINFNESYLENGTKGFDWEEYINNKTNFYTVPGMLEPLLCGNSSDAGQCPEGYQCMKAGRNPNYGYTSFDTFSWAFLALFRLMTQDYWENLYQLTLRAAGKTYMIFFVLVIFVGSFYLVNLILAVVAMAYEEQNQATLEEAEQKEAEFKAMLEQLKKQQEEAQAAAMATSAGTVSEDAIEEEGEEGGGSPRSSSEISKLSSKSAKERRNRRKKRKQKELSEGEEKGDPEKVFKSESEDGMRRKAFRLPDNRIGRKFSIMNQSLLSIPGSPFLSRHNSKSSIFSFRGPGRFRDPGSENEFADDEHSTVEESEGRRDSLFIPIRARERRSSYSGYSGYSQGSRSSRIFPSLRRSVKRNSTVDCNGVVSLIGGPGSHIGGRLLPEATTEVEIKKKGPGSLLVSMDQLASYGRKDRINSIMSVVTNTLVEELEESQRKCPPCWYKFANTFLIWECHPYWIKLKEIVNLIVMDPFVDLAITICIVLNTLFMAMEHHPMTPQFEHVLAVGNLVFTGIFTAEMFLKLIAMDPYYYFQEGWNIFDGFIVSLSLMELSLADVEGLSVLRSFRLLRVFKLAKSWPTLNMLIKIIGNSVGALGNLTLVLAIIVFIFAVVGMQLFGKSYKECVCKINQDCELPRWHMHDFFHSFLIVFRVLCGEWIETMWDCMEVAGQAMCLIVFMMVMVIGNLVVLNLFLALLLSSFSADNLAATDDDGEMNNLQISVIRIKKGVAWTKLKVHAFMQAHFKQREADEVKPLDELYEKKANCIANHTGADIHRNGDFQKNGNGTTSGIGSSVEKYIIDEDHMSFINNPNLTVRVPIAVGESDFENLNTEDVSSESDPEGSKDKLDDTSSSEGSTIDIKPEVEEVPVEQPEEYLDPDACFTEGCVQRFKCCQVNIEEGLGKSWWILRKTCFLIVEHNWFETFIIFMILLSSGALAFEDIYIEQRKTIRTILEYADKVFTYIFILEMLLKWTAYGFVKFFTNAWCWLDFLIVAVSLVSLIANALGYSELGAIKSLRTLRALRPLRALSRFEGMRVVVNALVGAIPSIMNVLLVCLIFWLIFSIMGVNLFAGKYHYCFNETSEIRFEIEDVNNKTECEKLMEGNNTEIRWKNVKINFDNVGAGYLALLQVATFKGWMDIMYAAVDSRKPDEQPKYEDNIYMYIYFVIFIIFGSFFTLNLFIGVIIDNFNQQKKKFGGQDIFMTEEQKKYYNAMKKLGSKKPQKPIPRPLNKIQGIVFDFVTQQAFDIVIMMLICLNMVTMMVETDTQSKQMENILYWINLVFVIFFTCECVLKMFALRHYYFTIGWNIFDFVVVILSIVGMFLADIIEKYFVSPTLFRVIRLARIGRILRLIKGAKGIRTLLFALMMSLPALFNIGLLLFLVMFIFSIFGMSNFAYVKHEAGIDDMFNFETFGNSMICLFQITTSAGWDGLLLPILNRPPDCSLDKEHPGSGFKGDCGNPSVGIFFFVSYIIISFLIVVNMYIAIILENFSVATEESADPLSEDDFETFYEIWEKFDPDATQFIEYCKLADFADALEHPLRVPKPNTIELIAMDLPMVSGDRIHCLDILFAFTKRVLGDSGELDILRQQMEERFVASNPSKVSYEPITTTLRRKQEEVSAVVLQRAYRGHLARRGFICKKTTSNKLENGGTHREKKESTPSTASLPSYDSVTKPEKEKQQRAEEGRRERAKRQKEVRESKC
For data set [4] the target is unchanged. Briefly: Inhibition of Nav1.6 (unknown origin) expressed in HEK293 cells assessed as activation constant at 10 uM after 1 hr at -70 mV holding potential by whole cell patch clamp method (reference value: 3.4 +/- 0.2 mV). On the technique in general: The patch-clamp technique gives a direct electrical read-out from membranes.
For data set [5] the target is unchanged. Briefly: Inhibition of Nav1.6 (unknown origin) expressed in HEK293 cells assessed as inactivation time constant at 10 uM after 1 hr at -70 mV holding potential by whole cell patch clamp method (reference value: 2.04 +/- 0.3 milliseconds).
The next data set relates to HEK293. As to the kind of experiment: Cytotoxicity against HEK293 cells assessed as reduction in cell viability at 50 uM by LDH release assay. Conditions: human, hek293, 50 µM. The method in brief: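 LDH release cytotoxicity assay in HEK293 cells, compounds given at 50 μM final. Read-out is % cytotoxicity. Data are mean ± S.E.M.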
On the technique in general: Release of lactate dehydrogenase indicates damage to the cell membrane.

Data set [6] has as its target T1, Fibroblast growth factor 14/SCN8A (Homo sapiens). As to the kind of experiment: Modulation of Cluc-FGF14 (unknown origin)/CD4-Nav1.6-Nluc (unknown origin) protein-protein interaction using FGF14/NAV1.6 using HEK293 cells expressing FGF14/Nav1.6 assessed as luminescent response at 50 uM by split luciferase complementation assay relative to control. The method in brief: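 Split-luciferase complementation in HEK293 cells co-transfected with Cluc-FGF14 and CD4-Nav1.6-Nluc plasmids. Compounds in DMSO, diluted in medium to 50 μM final, 0.5% DMSO. Luminescence reported as % maximal vs 0.5% DMSO vehicle.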

Calls of active or inactive are those of the source. No cut-off for these calls is given here. Residues, ends and D or L forms follow the SMILES beside them. *: point of attachment. Fmoc = O=C(OCC1c2ccccc2-c2ccccc21)*; Cbz = O=C(OCc1ccccc1)*; Boc = CC(C)(C)OC(=O)*; Bz = O=C(c1ccccc1)*

T1 sequence (Q92915 whole entry, looked up): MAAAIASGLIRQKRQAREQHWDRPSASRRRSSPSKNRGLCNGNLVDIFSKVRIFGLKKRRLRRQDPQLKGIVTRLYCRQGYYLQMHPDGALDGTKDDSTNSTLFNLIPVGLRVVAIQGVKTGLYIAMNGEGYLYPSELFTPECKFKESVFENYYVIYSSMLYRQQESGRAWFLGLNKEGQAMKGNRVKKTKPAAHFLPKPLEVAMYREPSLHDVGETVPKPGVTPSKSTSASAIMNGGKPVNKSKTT
T1 sequence (Q9UQD0 whole entry, looked up): as the sequence (Q9UQD0 whole entry, looked up) above

In the case of `COC(=O)[C@H](CCCCNC(=O)OCC1c2ccccc2-c2ccccc21)NC(=O)[C@@H]1CCCN1C(=O)[C@H](CC(C)C)NC(=O)[C@H](Cc1ccccc1)NC(C)=O` (Ac-FLPK(Fmoc)-OMe), the inhibition result in data set [1] is “Dose-dependent effect”. Further, in data set [2], the outcome was inactive. The V1/2 in data set [3] was -57.7 mV. Also, in data set [4], the Kact is 3.9 mV. The TIME in data set [5] was determined as 5.69e-07 h. Also, the Activity result in the data set on HEK293 is “Non-Toxic”.
In the case of `CC(=O)N1CCC[C@H]1C(=O)N[C@@H](CC(C)C)C(=O)N[C@@H](CCCCNC(=O)OC(C)(C)C)C(N)=O` (Ac-Pro-Leu-Lys(Boc)-NH2), the result in data set [2] was inactive.
In the case of `CC(C)C[C@H](NC(=O)[C@H](Cc1ccccc1)NC(=O)c1ccccc1)C(=O)N1CCC[C@H]1C(=O)N[C@@H](CCCCNC(=O)OC(C)(C)C)C(N)=O` (Bz-FLPK(Boc)-NH2), in data set [1], the inhibition result is “Dose-dependent effect”. Further, in data set [2], the result was inactive. Besides, in the data set with HEK293, the Activity entry is on record as “Non-Toxic”.
For the molecule `CC(C)C[C@H](NC(=O)[C@H](Cc1ccccc1)NC(=O)OCc1ccccc1)C(=O)N1CCC[C@H]1C(=O)N[C@@H](CCCCNC(=O)OC(C)(C)C)C(N)=O` (Cbz-FLPK(Boc)-NH2), the result in data set [2] was inactive.
For `COC(=O)[C@H](CCCCNC(=O)OCC1c2ccccc2-c2ccccc21)NC(=O)[C@@H]1CCCN1C(=O)[C@H](CC(C)C)NC(=O)[C@@H](N)Cc1ccccc1` (H-FLPK(Fmoc)-OMe), the result in data set [2] was inactive. The Activity in data set [6] amounted to 124%.
On to `CC(C)C[C@H](N)C(=O)N1CCC[C@H]1C(=O)N[C@@H](CCCCN)C(N)=O` (H-Leu-Pro-Lys-NH2), for which the outcome in data set [2] was inactive. Also, the values for the Activity (in data set [6]; with HEK293) were 142% and “Non-Toxic”, respectively.

The record behind these values is ChEMBL document CHEMBL4330098, “Identification of peptidomimetics as novel chemical probes modulating fibroblast growth factor 14 (FGF14) and voltage-gated sodium channel 1.6 (Nav1.6) protein-protein interactions” (Bioorg Med Chem Lett, 2019).
